Series [1] is described as follows: Drug level in mouse plasma at 5 mg/kg, ip administered as single dose measured at 1 hr post dose by liquid chromatography/tandem mass spectrometric analysis. It is filed as ADME, organism-based. Put shortly: (§1)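 Single ip dose of 5 mg/kg in 5% DMSO/7% Tween 80/3% EtOH in 0.9% saline, three mice per compound (six for one compound). At 1 h, plasma is separated by centrifugation and brain homogenized in acetonitrile. Both are quantified by LC-MS/MS, with brain corrected for 3% v/w blood. Brain/plasma ratio is reported as mean ± SEM.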

The test system of the next series is HepG2. As to the kind of experiment: Cytotoxicity against human HepG2 cells assessed as growth inhibition after 48 hrs by Alamar blue assay. It counts as cell-based. The note with it: for EC50: Homo sapiens, HepG2, 48 h; for EC90: human, hepg2, 48 h. Summed up: (§2)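 CRL-8155 lymphoblasts or HepG2 hepatocellular carcinoma cells are exposed 48 h to serial compound dilutions in quadruplicate. Growth is read with Alamar Blue, and 50% and 90% inhibitory concentrations come from nonlinear regression. Quinacrine is the control.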
On the technique in general: Resazurin is reduced to fluorescent resorufin, in cell work by metabolically active cells.

The nature of series [2]: Drug level in mouse brain at 5 mg/kg, ip administered as single dose measured at 1 hr post dose by liquid chromatography/tandem mass spectrometric analysis. It counts as ADME, organism-based. The conditions noted are these: read-out: Drug uptake. Put shortly: as §1
The nature of series [3]: Stability in human liver microsomes assessed as compound remaining at 1.5 uM in presence of NADPH measured after 60 mins by liquid chromatography/tandem mass spectrometric analysis. It is filed as ADME, microsome. The note with it: read-out: Stability. Summed up:
(§3)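 Pooled liver microsomes (0.5 mg/mL) are preincubated 5 min at 37 °C in 0.16 M KH2PO4 with 1 mM NADPH, then test compound is added at 1.5 μM. Aliquots are quenched with 4 volumes of acetonitrile at 0, 5, 10, 15, 30 and 60 min and analyzed by LC-MS/MS. Percent remaining at 5 or 60 min is given when t1/2 is outside the 5–60 min range. Controls: testosterone, dextromethorphan.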

Series [4] deals with Trypanosoma brucei brucei. As to the kind of experiment: Antitrypanosomal activity against Trypanosoma brucei brucei BF427 assessed as growth inhibition measured after 48 hrs by Alamar blue assay. It counts as functional. The note with it: BF427, 48 h. Put shortly: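 Bloodstream-form parasites in HMI-9 medium are exposed to serial compound dilutions in triplicate. Viability is read with Alamar Blue at 48 h. EC50 and EC90 come from nonlinear regression. Pentamidine isethionate is the control.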

Series [5] is described as follows: AUC (0 to infinity) in mouse at 50 mg/kg, po administered as single dose via gavage as 7% Tween 80/3% EtOH/5% DMSO formulation by liquid chromatography/tandem mass spectrometric analysis. The note with it: in vivo. The arrangement: dose 50 mg/kg, route oral, time infinity. It counts as ADME, organism-based. Summed up: (§4)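 Single oral gavage dose of 50 mg/kg to groups of three mice, vehicle as in the line. Tail blood of 40 μL is taken into heparinized capillaries at time points out to as much as 32 h. It is spotted on dried-blood cards and quantified by LC-MS/MS. Values are means ± SEM of three mice.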

The nature of series [6]: Selectivity index, ratio of EC50 for human HepG2 cells to EC50 for Trypanosoma brucei brucei BF427. The note with it: read-out: Ratio EC50. It counts as toxicity.
Series [7] can be described thus: Selectivity index, ratio of EC50 for human CRL8155 cells to EC50 for Trypanosoma brucei brucei BF427. It counts as toxicity. The conditions noted are these: read-out: Ratio EC50.
Series [8] concerns Liver. Nature of the series: Half life in mouse liver microsomes at 1.5 uM in presence of NADPH by liquid chromatography/tandem mass spectrometric analysis. It is filed as ADME, microsome. (Liver microsomes are vesicles of endoplasmic reticulum, rich in cytochrome P450 enzymes.)
The nature of series [9]: Cytotoxicity against human CRL8155 cells assessed as growth inhibition after 48 hrs by Alamar blue assay. It counts as cell-based. The note with it: for EC50: Homo sapiens, CRL8155, 48 h; for EC90: human, crl8155, 48 h. Summed up: as §2
The nature of series [10]: Stability in human liver microsomes assessed as compound remaining at 1.5 uM in presence of NADPH measured after 5 mins by liquid chromatography/tandem mass spectrometric analysis. It is filed as ADME, microsome. The note with it: read-out: Stability. Put shortly:
as §3

A short description of series [11]: Stability in mouse liver microsomes assessed as compound remaining at 1.5 uM in presence of NADPH measured after 5 mins by liquid chromatography/tandem mass spectrometric analysis. It counts as ADME, microsome. The conditions noted are these: read-out: Stability.
Series [12] has as its system Liver. Nature of the series: Half life in human liver microsomes at 1.5 uM in presence of NADPH by liquid chromatography/tandem mass spectrometric analysis. It is filed as ADME, microsome.
A short description of series [13]: Stability in mouse liver microsomes assessed as compound remaining at 1.5 uM in presence of NADPH measured after 60 mins by liquid chromatography/tandem mass spectrometric analysis. It is filed as ADME, microsome. The conditions noted are these: read-out: Stability. Put shortly: as §3
Series [14] can be described thus: Ratio of drug level in brain to plasma in mouse at 5 mg/kg, ip administered as single dose measured at 1 hr post dose by liquid chromatography/tandem mass spectrometric analysis. It is filed as ADME, organism-based. Put shortly:
as §1

A short description of series [15]: Cmax in mouse at 50 mg/kg, po administered as single dose via gavage as 7% Tween 80/3% EtOH/5% DMSO formulation by liquid chromatography/tandem mass spectrometric analysis. It counts as ADME, organism-based. The arrangement: dose 50 mg/kg, route oral. The conditions noted are these: in vivo. Put shortly: as §4
Series [16] has as its system Trypanosoma brucei brucei. As to the kind of experiment: Anti-parasitic activity against Trypanosoma brucei brucei TREU667 infected in mouse assessed as reduction in parasitemia at 10 mg/kg, ip bid administered on day 21 to 30 post infection measured on day 180 by microscopic method. It counts as functional, organism-based.

Eight molecules from ChEMBL document CHEMBL3992510, “Urea Derivatives of 2-Aryl-benzothiazol-5-amines: A New Class of Potential Drugs for Human African Trypanosomiasis” (J Med Chem, 2017) can be followed below.

Activity calls are given as the source filed them. The rule behind the calls is not given here. Where only a bound is given, the exact number is not on record here.

What is called EC50 is the concentration at which the effect is half-maximal. For orientation: EC90 means the concentration at which the effect reaches the 90% level. For orientation: AUC(0-inf) means the area under the concentration-time curve extrapolated to infinity. Lower therefore signals low exposure. In general, Cmax refers to the maximum level reached in the sampled fluid or tissue.

Consider `O=C(Nc1ccc2sc(-c3ccc(F)c(F)c3)nc2c1)N1CCCC1`, for which the concentration at 1 h in [1] turned out to be 2.61 µM; in series [2], 4.25 µM. Also, the EC50 in the series with HepG2 is greater than 50 µM; in [4], 0.0918 µM; in series [9], 33.9 µM. In addition, the values for the EC90 (with HepG2; in series [4]; in series [9]) were greater than 50 µM, 0.181 µM and greater than 50 µM, respectively. Also, the remaining at 1 h, 1.5 µM in [3] was found to be 66%. Moreover, the AUC(0-inf) in series [5] is 7.39 µM·h. Besides, the values for the selectivity ratio in series [6] and in series [7] were greater than 545 and 369, respectively. Besides, the t1/2 in the series with Liver [8] was found to be 14 min.
On to `CC1CCCCN1C(=O)NCCc1nc(-c2cccc(F)c2)cs1` (stereo not given), for which the results for the EC50 (in the series with HepG2; in series [4]; in series [9]) were greater than 50 µM, 0.037 µM and greater than 50 µM, respectively. Besides, the EC90 in the series with HepG2 was greater than 50 µM; in series [4], 0.0586 µM; in [9], greater than 50 µM. The remaining at 5 min, 1.5 µM in series [10] worked out at 3.9%; in series [11], 21%. For the same molecule, the selectivity ratio in series [6] and in series [7] was greater than 1350 throughout. Moreover, the t1/2 in the series with Liver [8] and with Liver [12] was less than 5 min each time.
For `O=C(Nc1ccc2sc(-c3ccc(F)c(F)c3)nc2c1)N1CCC(F)C1` (stereo not given), the concentration at 1 h in series [1] turned out to be 3.26 µM; in series [2], 5.48 µM. Moreover, the results for the remaining at 1 h, 1.5 µM in [13] and in series [3] were 52% and 99%, respectively. The figures for the concentration for a half-maximal effect (EC50) (in the series on HepG2; in series [4]; in series [9]) were greater than 50 µM, 0.0519 µM and greater than 50 µM, respectively. Moreover, the EC90 with HepG2 was greater than 50 µM; in [4], 0.0919 µM. For the same molecule, the BPR in series [14] turned out to be 2.11. The AUC(0-inf) in series [5] was 108 µM·h. In series [15], this molecule returned a maximum concentration (Cmax) of 10 µM. Moreover, the selectivity ratio in series [6] and in series [7] was greater than 963 each time. Also, the t1/2 in the series on Liver [8] and in the series with Liver [12] was greater than 60 min each time.
Consider `O=C(NCCc1nc(-c2ccc(F)cc2F)cs1)N1CCCCC1`, for which the values for the remaining at 5 min, 1.5 µM in series [10] and in series [11] were 46% and 0%, respectively. For the same molecule, the t1/2 with Liver [8] and with Liver [12] was less than 5 min each time.
For `N=C(N)c1ccc(/N=N/Nc2ccc(C(=N)N)cc2)cc1`, the result in [16] was inactive.
In the case of `O=C(NCCc1nc(-c2ccc(F)c(F)c2)cs1)N1CCCCC1`, the remaining at 5 min, 1.5 µM in [10] was 22%; in series [11], 0%. Further, the t1/2 in the series on Liver [8] and with Liver [12] was less than 5 min in each case.
Consider `O=C(Nc1ccc2sc(-c3ccc(F)c(F)c3)nc2c1)N1C[C@@H](F)[C@H](F)C1`, for which the concentration at 1 h in series [1] was 2.19 µM; in series [2], 16.2 µM. For the same molecule, the remaining at 1 h, 1.5 µM in [13] was 67%; in series [3] it was 96%. Also, the EC50 in the series with HepG2 was greater than 50 µM; in [4] it was 0.114 µM; in series [9] it was 27.1 µM. In addition, the concentration for an effect of 90% (EC90) in the series on HepG2 is greater than 50 µM; in series [4] it was 0.747 µM; in series [9], greater than 50 µM. For the same molecule, the BPR in series [14] amounted to 7.71. In series [5], this molecule showed an AUC(0-inf) of 225 µM·h. In addition, the selectivity ratio in [6] was greater than 439; in series [7], greater than 238.
With `O=C(N/C=C/c1nc(-c2cccc(F)c2)cs1)N1CCCCC1`, the values for the EC50 (in the series with HepG2; in series [4]; in [9]) were greater than 50 µM, 0.0946 µM and greater than 50 µM, respectively. Besides, the figures for the EC90 (in the series with HepG2; in series [4]; in series [9]) were greater than 50 µM, 0.216 µM and greater than 50 µM, respectively. In series [10], the remaining at 5 min, 1.5 µM stood at 28%. Moreover, the selectivity ratio in series [6] and in [7] was greater than 529 in each case. Also, the t1/2 with Liver [8] is 13 min; in the series with Liver [12] it was less than 5 min.
